These results are taken from ChEMBL document CHEMBL1145909, “Optically active mexiletine analogues as stereoselective blockers of voltage-gated Na(+) channels” (J Med Chem, 2003).

Assay [1] in a line: Half-maximal concentration producing a phasic block (cumulative sodium current reduction at 10 HZ stimulation frequency) in Rana esculenta muscle. The assay is classed as functional, tissue-based, Muscle tissue. In a few lines:
(§1)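 Three-vaseline-gap voltage clamp on single fibers microdissected from the ventral branch of Rana esculenta semitendinosus. After 10 min equilibration, Na⁺ currents recorded at 10 °C from a holding potential of -100 mV. Compounds diluted daily from stocks in physiological/external solution, DMSO at most 0.2%. IC50 from a nonlinear least-squares fit of concentration-response curves; data as mean ± SEM.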

Assay [2] is described as follows: Half-maximal concentration producing a tonic block (blocking sodium channels at resting conditions during infrequent depolarizing pulses) in Rana esculenta muscle. The assay is classed as functional, tissue-based, Muscle tissue. In a few lines:
as §1

Assay [3] concerns Pelophylax lessonae. As to the kind of experiment: Ratio of the concentrations of tonic block to that of phasic block. The assay is classed as functional.
In assay [4] the test system is Pelophylax lessonae. In words: Relative potency producing phasic block, relative to mexileitine.

One may read the IC50 as the point on the concentration scale where inhibition reaches its midpoint. With `Cc1cccc(C)c1OC[C@@H](C)N` [(R)-MEXILETINE], the figures for the IC50 in assay [1] and in assay [2] were 23 µM and 54 µM, respectively. In the assay with Pelophylax lessonae [3], the Ratio is 2. Also, in the assay on Pelophylax lessonae [4], the Relative potency was 1.

Regarding `Cc1cccc(C)c1OC[C@H](C)N` [(S)-MEXILETINE], the IC50 was 27 µM in assay [1] and 114 µM in assay [2]. For the same compound, in the assay with Pelophylax lessonae [3], the Ratio was 4. The same compound returned a Relative potency in the assay on Pelophylax lessonae [4] of 1.

In the case of `Cc1cccc(C)c1OCC(C)N` (stereo unspecified) [MEXILETINE], the IC50 was 29 µM in assay [1] and 83 µM in assay [2]. Besides, the Ratio in the assay on Pelophylax lessonae [3] is 3.
